Our source for the Inhibition, NS and inhibition values is ChEMBL document CHEMBL1127562, “N-substituted spirosuccinimide, spiropyridazine, spiroazetidine, and acetic acid aldose reductase inhibitors derived from isoquinoline-1,3-diones. 2” (J Med Chem, 1994).

The test system of assay [1] is Rattus norvegicus. Kind of assay: Tested for in vivo inhibition of galactitol accumulation in the sciatic nerve of galactose-fed rats at the dose of 96.6 (mg/kg/day). The class given is functional. Summed up:
(§1)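 Rats fed a 20% galactose diet for 4 days, with test compound given in the diet at the stated daily dose (mg/kg/day). Read-out is inhibition of galactitol (polyol) accumulation in sciatic nerve. Values are % inhibition, mean ± SEM of six animals; p < 0.01 unless marked (some p < 0.05). NS = no significant inhibition of polyol accumulation. Tolrestat was the reference standard.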

Assay [2] concerns Rattus norvegicus. The assay is described as follows: Tested for in vivo inhibition of galactitol accumulation in the lens of galactose-fed rats at the dose of 48.8 (mg/kg/day); NS=Not significant. The class given is functional, organism-based. The conditions noted are these: Lens of camera-type eye.
Assay [3] deals with Rattus norvegicus. The assay is described as follows: Tested for in vivo inhibition of galactitol accumulation in the lens of galactose-fed rats at the dose of 96.6 (mg/kg/day); NS=Not significant. The class given is functional, organism-based. The conditions noted are these: Lens of camera-type eye. The method, boiled down: (§2)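 Galactosemic rats were fed 20% galactose for 4 days, with the compound mixed into the diet. […] galactitol accumulation was measured, and activity is given as % inhibition at the stated daily dose (mg/kg/day). Values are mean ± SEM of six animals; p < 0.01 unless indicated. NS means no significant inhibition of polyol accumulation.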

In assay [4] the test system is Rattus norvegicus. The assay is described as follows: Tested for in vivo inhibition of galactitol accumulation in the sciatic nerve of galactose-fed rats at the dose of 48.8 (mg/kg/day). It counts as functional. The method, boiled down:
as §1

The target of assay [5] is Aldo-keto reductase family 1 member B1 (Bos taurus) (UniProt P16116). Kind of assay: Inhibition of aldose reductase activity in partially purified bovine lens preparation at 10e-5 M. Summed up:
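Partially purified bovine lens aldose reductase. Reduction of DL-glyceraldehyde substrate followed spectrophotometrically. Activity expressed as average inhibition at the tested concentrations, 1×10^-5, 1×10^-6, 1×10^-7 and 4×10^-6 M as printed; IC50 in M where given.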

Assay [6] relates to Rattus norvegicus. Kind of assay: Tested for in vivo inhibition of galactitol accumulation in the sciatic nerve of galactose-fed rats at the dose of 1.0 (mg/kg/day). The class given is functional. The method, boiled down:
(§3)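 Rats were given a 20% galactose diet for 4 days, with the test compound administered in the diet. Sciatic nerve galactitol accumulation was measured, and activity is given as % inhibition at the stated daily dose (mg/kg/day). Values are mean ± SEM, n = 6 animals; p < 0.01 unless indicated. NS means no significant inhibition of polyol accumulation.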

For assay [7], the system named is Rattus norvegicus. Kind of assay: Tested for in vivo inhibition of galactitol accumulation in the sciatic nerve of galactose-fed rats at the dose of 57.2 (mg/kg/day). The class given is functional. The method, boiled down:
as §1

Assay [8] has as its system Rattus norvegicus. The assay is described as follows: Tested for in vivo inhibition of galactitol accumulation in the lens of galactose-fed rats at the dose of 57.2 (mg/kg/day). The class given is functional, Lens of camera-type eye. The method, boiled down:
as §2

Assay [9] concerns Rattus norvegicus. Kind of assay: Tested for in vivo inhibition of galactitol accumulation in the sciatic nerve of galactose-fed rats at the dose of 4.7 (mg/kg/day). The class given is functional. The method, boiled down:
as §3

In assay [10] the test system is Rattus norvegicus. Kind of assay: Tested for in vivo inhibition of galactitol accumulation in the sciatic nerve of galactose-fed rats at the dose of 48 (mg/kg/day). It counts as functional. The method, boiled down:
as §1

Assay [11] has as its system Rattus norvegicus. The assay is described as follows: Tested for in vivo inhibition of galactitol accumulation in the lens of galactose-fed rats at the dose of 48 (mg/kg/day). The class given is functional, Lens of camera-type eye.
Assay [12] has as its system Rattus norvegicus. The assay is described as follows: Tested for in vivo inhibition of galactitol accumulation in the lens of galactose-fed rats at the dose of 4.7 (mg/kg/day); NS=Not significant. It counts as functional, organism-based. To be noted: Lens of camera-type eye.
Assay [13] relates to Rattus norvegicus. Kind of assay: Tested for in vivo inhibition of galactitol accumulation in the lens of galactose-fed rats at the dose of 85 (mg/kg/day). The class given is functional, Lens of camera-type eye. Summed up:
as §2

Assay [14] deals with Rattus norvegicus. Kind of assay: Tested for in vivo inhibition of galactitol accumulation in the lens of galactose-fed rats at the dose of 26.8 (mg/kg/day); NS=Not significant. The class given is functional, organism-based. The conditions noted are these: Lens of camera-type eye.
Assay [15] has as its system Rattus norvegicus. Kind of assay: Tested for in vivo inhibition of galactitol accumulation in the sciatic nerve of galactose-fed rats at the dose of 85 (mg/kg/day). It counts as functional. Summed up: as §1
The test system of assay [16] is Rattus norvegicus. The assay is described as follows: Tested for in vivo inhibition of galactitol accumulation in the sciatic nerve of galactose-fed rats at the dose of 26.8 (mg/kg/day). It counts as functional. Summed up:
as §3

Assay [17] relates to Rattus norvegicus. The assay is described as follows: Tested for in vivo inhibition of galactitol accumulation in the sciatic nerve of galactose-fed rats at the dose of 55.4 (mg/kg/day). The class given is functional. Summed up: as §1
Assay [18] has as its system Rattus norvegicus. The assay is described as follows: Tested for in vivo inhibition of galactitol accumulation in the lens of galactose-fed rats at the dose of 25.4 (mg/kg/day); NS=Not significant. The class given is functional, organism-based. The conditions noted are these: Lens of camera-type eye.
The test system of assay [19] is Rattus norvegicus. The assay is described as follows: Tested for in vivo inhibition of galactitol accumulation in the sciatic nerve of galactose-fed rats at the dose of 25.4 (mg/kg/day). It counts as functional. Summed up:
as §3

For assay [20], the system named is Rattus norvegicus. The assay is described as follows: Tested for in vivo inhibition of galactitol accumulation in the sciatic nerve galactose-fed rats at the dose of 25.9 (mg/kg/day). It counts as functional. Summed up:
as §3

In assay [21] the test system is Rattus norvegicus. The assay is described as follows: Tested for in vivo inhibition of galactitol accumulation in the lens of galactose-fed rats at the dose of 25.9 (mg/kg/day); NS=Not significant. The class given is functional, organism-based. The conditions noted are these: Lens of camera-type eye.
Assay [22] relates to Rattus norvegicus. Kind of assay: Tested for in vivo inhibition of galactitol accumulation in the lens of galactose-fed rats at the dose of 47 (mg/kg/day); NS=Not significant. It counts as functional, organism-based. To be noted: Lens of camera-type eye.
Assay [23] deals with Rattus norvegicus. Kind of assay: Tested for in vivo inhibition of galactitol accumulation in the sciatic nerve of galactose-fed rats at the dose of 47 (mg/kg/day). It counts as functional. The method, boiled down:
as §3

For assay [24], the system named is Rattus norvegicus. The assay is described as follows: Tested for in vivo inhibition of galactitol accumulation in the sciatic nerve of galactose-fed rats at the dose of 27.1 (mg/kg/day). It counts as functional. Summed up: as §3
Assay [25] concerns Rattus norvegicus. Kind of assay: Tested for in vivo inhibition of galactitol accumulation in the sciatic nerve of galactose-fed rats at the dose of 1.1 (mg/kg/day). It counts as functional. Summed up:
as §3

For assay [26], the system named is Rattus norvegicus. Kind of assay: Tested for in vivo inhibition of galactitol accumulation in the lens of galactose-fed rats at the dose of 27.1 (mg/kg/day). It counts as functional, Lens of camera-type eye.
Assay [27] deals with Rattus norvegicus. Kind of assay: Tested for in vivo inhibition of galactitol accumulation in the lens of galactose-fed rats at the dose of 1.1 (mg/kg/day); NS=Not significant. It counts as functional, organism-based. To be noted: Lens of camera-type eye.

Each structure is given as a SMILES string. The source made the active and inactive calls. The rule behind the calls is not given here.

In the case of `COC(=O)NC(=O)CC1C(=O)N(Cc2nc3cc(C(F)(F)F)ccc3s2)C(=O)c2ccccc21` (stereo not given), the results for the Inhibition in the assay on Rattus norvegicus [1] and in the assay on Rattus norvegicus [4] were 73% and 61%, respectively. The NS entry in the assay on Rattus norvegicus [2] was “inactive”. For the same compound, the inhibition (commonly how much of the control response was suppressed) in the assay with Rattus norvegicus [3] was “inactive”. The compound also yielded an inhibition in assay [5] of 95%.

For the compound `CN1C(=O)CC2(C1=O)C(=O)N(Cc1ccc(Br)cc1F)C(=O)c1ccc(F)cc12` (stereo not given), the Inhibition – broadly, the relative decrease from the control value, in per cent – in the assay with Rattus norvegicus [6] is 28%. Moreover, in assay [5], the inhibition entry is “inactive”.

Regarding `CC(=O)NN1C(=O)CC2(C(=O)N(Cc3ccc(Br)cc3F)C(=O)c3ccccc32)C1=O` (stereo not given), the Inhibition in the assay on Rattus norvegicus [7] is listed as 73%; with Rattus norvegicus [8], 25%. Further, the inhibition result in assay [5] is “inactive”.

As to `O=C1c2ccccc2C2(CC(=O)N(N=C3CCCC3)C2=O)C(=O)N1Cc1ccc(Br)cc1F` (stereo not given), the Inhibition is 86% in the assay with Rattus norvegicus [9], 82% in the assay with Rattus norvegicus [10] and 76% with Rattus norvegicus [11]. Further, the inhibition result (in assay [5]; with Rattus norvegicus [12]) was “inactive” each time.

On to `COC(=O)NC(=O)CC1C(=O)N(C)C(=O)c2ccccc21` (stereo not given), for which the Inhibition in the assay with Rattus norvegicus [13] came to 37%; in the assay on Rattus norvegicus [15] it was 59%; with Rattus norvegicus [16] it was 21%. For the same compound, in the assay with Rattus norvegicus [14], the inhibition result was “inactive”. In assay [5], the inhibition was determined as 61%.

The compound `CN1C(=O)CC2(C(=O)N(Cc3ccc(Br)cc3F)C(=O)c3ccccc32)C(=O)N1C` (stereo not given) came in with an Inhibition with Rattus norvegicus [17] of 76%. Moreover, in assay [5], the inhibition result is “inactive”.

For `COC(=O)NC(=O)CC1C(=O)N(Cc2ccc(Br)cc2F)C(=O)c2cc(OC)ccc21` (stereo not given), the inhibition result in the assay on Rattus norvegicus [18] is “inactive”. In addition, the Inhibition in the assay on Rattus norvegicus [19] turned out to be 68%.

With `COC(=O)NC(=O)CC1C(=O)N(Cc2ccc(Br)cc2F)C(=O)c2ccc(F)cc21` (stereo not given), the Inhibition in the assay on Rattus norvegicus [20] is on record as 78%. Further, the inhibition entry in the assay on Rattus norvegicus [21] was “inactive”. Further, the inhibition in assay [5] worked out at 55%.

As to `COC(=O)NC(=O)CC1C(=O)N(C)C(=O)c2ccc(F)cc21` (stereo not given), the inhibition entry with Rattus norvegicus [22] was “inactive”. This compound also gave an Inhibition with Rattus norvegicus [23] of 58%. This compound also showed an inhibition in assay [5] of 71%.

On to `CC(C)=NN1C(=O)CC2(C(=O)N(Cc3ccc(Br)cc3F)C(=O)c3ccc(F)cc32)C1=O` (stereo not given), for which the values for the Inhibition in the assay with Rattus norvegicus [24], in the assay on Rattus norvegicus [25] and in the assay on Rattus norvegicus [26] were 84%, 47% and 58%, respectively. The inhibition entry (in assay [5]; with Rattus norvegicus [27]) was “inactive” in each case.
